Converted amounts (≈) assume the structure as drawn. The source made the active and inactive calls. The calls are words filed in the database; no cut-off is given here. *1 amine or outer side, *2 acyl side, *3 side chain or, on linkers, in order; H or OH if unused. Where a SMILES comes first, the peptide text is derived from it. Bridges are numbered along the chain shown (N, C = ends). [ ]: non-standard residue; d: D form. The star is where a group is joined. pTerphenylCO(4''-OnC5H11) = CCCCCOc1ccc(-c2ccc(-c3ccc(C(=O)*)cc3)cc2)cc1; Orn(4R-OH,5R-OH) = O=C([C@H](C[C@@H](O)[C@@H](O)N[*:3])N[*:1])[*:2]; hTyr(3S-OH,4S-OH) = N[C@H](C(=O)O)[C@H](O)[C@@H](O)c1ccc(O)cc1; Pro(3S-OH,4S-Me) = C[C@H]1CN[C@H](C(=O)O)[C@H]1O; Hyp = O=C(O)[C@@H]1C[C@@H](O)CN1
How the values were obtained:
Candida albicans [1] = assay: Antifungal activity against Candida albicans NCPF6525 after 24 hrs by EUCAST test; format: functional
Summary of the method: (§1)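 EUCAST broth microdilution with aqueous doubling dilutions of drug. Inoculum grown overnight at 30°C in NGY, then added to MOPS-buffered RPMI 1640 with 2% glucose at an initial 10^5 yeasts/ml. Incubated 35°C for 24 h. MICs taken from triplicate spectrophotometric dose-response data as 50% and 80% growth-reduction endpoints.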

Candida albicans [2] = assay: Antifungal activity against Candida albicans T28 after 24 hrs by CLSI M27-A test; format: functional
Summary of the method: (§2)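 CLSI M27-A broth microdilution with aqueous doubling dilutions of drug. Inoculum grown overnight at 30°C in NGY medium, then added to MOPS-buffered RPMI 1640 at an initial 10^3 yeasts/ml. Incubated 35°C for 24 h. MIC read visually as the lowest concentration giving a marked decrease in visible growth; paradoxical or trailing growth noted.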

Candida albicans [3] = assay: Antifungal activity against Candida albicans T32 after 24 hrs by EUCAST test; format: functional; summary of the method: as §1
Candida albicans [4] = assay: Antifungal activity against Candida albicans NR2 after 24 hrs by CLSI M27-A test; format: functional; summary of the method: as §2
Candida albicans [5] = assay: Antifungal activity against Candida albicans NR2 after 24 hrs by EUCAST test; format: functional; summary of the method: as §1
Candida albicans [6] = assay: Antifungal activity against Candida albicans SC5314 after 24 hrs by CLSI M27-A test; format: functional; conditions: SC5314, 24 h; summary of the method: as §2
Candida albicans [7] = assay: Antifungal activity against Candida albicans SCS140136P after 24 hrs by CLSI M27-A test; format: functional; summary of the method: as §2
Candida albicans [8] = assay: Antifungal activity against Candida albicans SCS67023C after 24 hrs by EUCAST test; format: functional; summary of the method: as §1
Candida albicans [9] = assay: Antifungal activity against Candida albicans AM2003/0083 after 24 hrs by CLSI M27-A test; format: functional; summary of the method: as §2
Candida albicans [10] = assay: Antifungal activity against Candida albicans HK04M102095 after 24 hrs by EUCAST test; format: functional; summary of the method: as §1
Candida albicans [11] = assay: Antifungal activity against Candida albicans JIMS101103 after 24 hrs by CLSI M27-A test; format: functional, organism-based; summary of the method: as §2
Candida albicans [12] = assay: Antifungal activity against Candida albicans JIMS146204 after 24 hrs by EUCAST test; format: functional; summary of the method: as §1
Candida albicans [13] = assay: Antifungal activity against Candida albicans NCPF6525 after 24 hrs by CLSI M27-A test; format: functional; summary of the method: as §2
Candida albicans [14] = assay: Antifungal activity against Candida albicans NR3 after 24 hrs by EUCAST test; format: functional; summary of the method: as §1
Candida albicans [15] = assay: Antifungal activity against Candida albicans CAI4RI after 24 hrs by EUCAST test; format: functional; summary of the method: as §1
Candida albicans [16] = assay: Antifungal activity against Candida albicans T26 after 24 hrs by CLSI M27-A test; format: functional; summary of the method: as §2
Candida albicans [17] = assay: Antifungal activity against Candida albicans T26 after 24 hrs by EUCAST test; format: functional; summary of the method: as §1
Candida albicans [18] = assay: Antifungal activity against Candida albicans Y109 after 24 hrs by EUCAST test; format: functional; summary of the method: as §1
Candida dubliniensis [19] = assay: Antifungal activity against Candida dubliniensis 75/043 after 24 hrs by EUCAST test; format: functional; summary of the method: as §1
Candida dubliniensis [20] = assay: Antifungal activity against Candida dubliniensis 81/060 after 24 hrs by CLSI M27-A test; format: functional, organism-based; summary of the method: as §2
Candida dubliniensis [21] = assay: Antifungal activity against Candida dubliniensis 81/060 after 24 hrs by EUCAST test; format: functional; summary of the method: as §1
Candida dubliniensis [22] = assay: Antifungal activity against Candida dubliniensis 90/033 after 24 hrs by CLSI M27-A test; format: functional; summary of the method: as §2
Candida dubliniensis [23] = assay: Antifungal activity against Candida dubliniensis AMCC after 24 hrs by EUCAST test; format: functional; summary of the method: as §1
Candida dubliniensis [24] = assay: Antifungal activity against Candida dubliniensis Leic875 after 24 hrs by EUCAST test; format: functional
Summary of the method: (§3)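 Yeasts were grown overnight at 30°C in NGY, then inoculated at 10^5 yeasts/ml initial concentration into MOPS-buffered RPMI 1640 with 2% glucose containing aqueous doubling dilutions of drug. Plates were held at 35°C for 24 h. MICs came from triplicate spectrophotometric dose-response data at 50% and 80% growth-reduction endpoints. Trailing meant a >100-fold gap between these endpoints; paradoxical meant regrowth ≥5% above the curve minimum.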

Candida dubliniensis [25] = assay: Antifungal activity against Candida dubliniensis Leic952 after 24 hrs by EUCAST test; format: functional; summary of the method: as §3
Candida dubliniensis [26] = assay: Antifungal activity against Candida dubliniensis SCS17154969-1 after 24 hrs by EUCAST test; format: functional; summary of the method: as §3
Candida dubliniensis [27] = assay: Antifungal activity against Candida dubliniensis SCS17154969-2 after 24 hrs by CLSI M27-A test; format: functional
Summary of the method: (§4)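 Broth microdilution with echinocandins as aqueous doubling dilutions. Yeasts were grown overnight at 30°C in NGY and seeded at 10^3 yeasts/ml initial concentration in MOPS-buffered RPMI 1640, then incubated at 35°C for 24 h. The MIC was read visually as the lowest concentration giving a marked decrease in visible growth; paradoxical or trailing growth was noted.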

Candida dubliniensis [28] = assay: Antifungal activity against Candida dubliniensis SCS17154969-2 after 24 hrs by EUCAST test; format: functional; summary of the method: as §3
Candida dubliniensis [29] = assay: Antifungal activity against Candida dubliniensis ANSA 23a after 24 hrs by CLSI M27-A test; format: functional, organism-based; summary of the method: as §4
Candida dubliniensis [30] = assay: Antifungal activity against Candida dubliniensis ANSA 23a after 24 hrs by EUCAST test; format: functional; summary of the method: as §3
Candida dubliniensis [31] = assay: Antifungal activity against Candida dubliniensis B71507 after 24 hrs by CLSI M27-A test; format: functional; summary of the method: as §4
Candida dubliniensis [32] = assay: Antifungal activity against Candida dubliniensis J930936 after 24 hrs by EUCAST test; format: functional; summary of the method: as §3
Candida dubliniensis [33] = assay: Antifungal activity against Candida dubliniensis J931021 after 24 hrs by CLSI M27-A test; format: functional; summary of the method: as §4
Candida dubliniensis [34] = assay: Antifungal activity against Candida dubliniensis KR after 24 hrs by CLSI M27-A test; format: functional; summary of the method: as §4
Candida dubliniensis [35] = assay: Antifungal activity against Candida dubliniensis ST after 24 hrs by CLSI M27-A test; format: functional; summary of the method: as §4
Pichia kudriavzevii [36] = assay: Antifungal activity against Candida krusei ATCC 6258 after 24 hrs by EUCAST test; format: functional; conditions: ATCC 6258, 24 h; summary of the method: as §3
Pichia kudriavzevii [37] = assay: Antifungal activity against Candida krusei ATCC 6258 after 24 hrs by CLSI M27-A test; format: functional; conditions: ATCC 6258, 24 h
Summary of the method: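 Broth microdilution per CLSI M27-A. Drugs were prepared as aqueous doubling dilutions. Inoculum was grown overnight at 30°C in neopeptone-yeast extract-glucose medium, then added to MOPS-buffered RPMI 1640 at an initial 10^3 yeasts/ml. Plates were incubated at 35°C for 24 h. MIC was read visually as the lowest concentration giving a marked decrease in visible growth.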

CCCCCOc1ccc(-c2ccc(-c3ccc(C(=O)N[C@H]4C[C@@H](O)[C@@H](O)NC(=O)[C@@H]5[C@@H](O)[C@@H](C)CN5C(=O)[C@H]([C@@H](C)O)NC(=O)[C@H]([C@H](O)[C@@H](O)c5ccc(O)cc5)NC(=O)[C@@H]5C[C@@H](O)CN5C(=O)[C@H]([C@@H](C)O)NC4=O)cc3)cc2)cc1 [ANIDULAFUNGIN] ({pTerphenylCO(4''-OnC5H11)}-[Orn(4R-OH,5R-OH)]T[Hyp][hTyr(3S-OH,4S-OH)]T[Pro(3S-OH,4S-Me)]; lactam 1-C)
MIC50 (Candida albicans [1]): 0.25 µg/mL (≈ 0.219 µM) | MIC50 (Candida albicans [2]): ≤ 0.032 µg/mL | MIC50 (Candida albicans [3]): ≤ 0.032 µg/mL | MIC50 (Candida albicans [4]): 0.5 µg/mL (≈ 0.438 µM) | MIC50 (Candida albicans [5]): 0.25 µg/mL (≈ 0.219 µM) | MIC50 (Candida albicans [6]): ≤ 0.032 µg/mL | MIC50 (Candida albicans [7]): ≤ 0.032 µg/mL | MIC50 (Candida albicans [8]): ≤ 0.032 µg/mL | MIC50 (Candida albicans [9]): ≤ 0.032 µg/mL | MIC50 (Candida albicans [10]): ≤ 0.032 µg/mL | Activity (Candida albicans [11]): Active | MIC50 (Candida albicans [12]): ≤ 0.032 µg/mL | MIC50 (Candida albicans [13]): 0.13 µg/mL (≈ 0.114 µM) | MIC50 (Candida albicans [14]): 1 µg/mL (≈ 0.877 µM) | MIC50 (Candida albicans [15]): 0.25 µg/mL (≈ 0.219 µM) | MIC50 (Candida albicans [16]): 1 µg/mL (≈ 0.877 µM) | MIC50 (Candida albicans [17]): 0.5 µg/mL (≈ 0.438 µM) | MIC50 (Candida albicans [18]): 0.13 µg/mL (≈ 0.114 µM) | MIC50 (Candida dubliniensis [19]): ≤ 0.032 µg/mL | Activity (Candida dubliniensis [20]): Active | MIC50 (Candida dubliniensis [21]): ≤ 0.032 µg/mL | MIC50 (Candida dubliniensis [22]): ≤ 0.032 µg/mL | MIC50 (Candida dubliniensis [23]): ≤ 0.032 µg/mL | MIC50 (Candida dubliniensis [24]): ≤ 0.032 µg/mL | MIC50 (Candida dubliniensis [25]): 8 µg/mL (≈ 7.02 µM) | MIC50 (Candida dubliniensis [26]): ≤ 0.032 µg/mL | MIC50 (Candida dubliniensis [27]): ≤ 0.032 µg/mL | MIC50 (Candida dubliniensis [28]): 0.063 µg/mL (≈ 0.0553 µM) | Activity (Candida dubliniensis [29]): Active | MIC50 (Candida dubliniensis [30]): ≤ 0.032 µg/mL | MIC50 (Candida dubliniensis [31]): ≤ 0.032 µg/mL | MIC50 (Candida dubliniensis [32]): ≤ 0.032 µg/mL | MIC50 (Candida dubliniensis [33]): ≤ 0.032 µg/mL | MIC50 (Candida dubliniensis [34]): ≤ 0.032 µg/mL | MIC50 (Candida dubliniensis [35]): ≤ 0.032 µg/mL | MIC50 (Pichia kudriavzevii [36]): 0.063 µg/mL (≈ 0.0553 µM) | MIC50 (Pichia kudriavzevii [37]): 0.13 µg/mL (≈ 0.114 µM)

— ChEMBL document CHEMBL1143838, “Candida albicans and Candida dubliniensis respond differently to echinocandin antifungal agents in vitro” (2007)
